This note sets out measurements from ChEMBL document CHEMBL1144738, “Cytotoxic diterpenoids and sesquiterpenoids from Pteris multifida” (J Nat Prod, 2008).

A word on the IC50: it is the point on the concentration scale where inhibition reaches its midpoint. Low values mean greater potency, high ones weaker potency.

One experiment has as its system HepG2. The experiment can be described thus: Cytotoxicity against human HepG2 cells by SRB method. Format: functional, cell-based. Summed up: (§1)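 Adherent cells were grown in RPMI1640 with 10% FBS, 100 U/mL penicillin and 100 U/mL streptomycin, then plated and incubated for 24 h. They were exposed to test compounds at 10^-2 to 10^2 µM for 72 h. Growth inhibition was read by sulforhodamine B (SRB) staining and expressed as IC50, the mean of triplicate points. Adriamycin and taxotere were positive controls.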

In another experiment the test system is KB. As to the kind of experiment: Cytotoxicity against human KB cells by SRB method. Type of experiment: functional, cell-based. The method, boiled down:
as §1
(The SRB assay estimates cell density from bound dye.)

The test system of a further experiment is LoVo. As to the kind of experiment: Cytotoxicity against human LoVo cells by SRB method. Format: functional, cell-based. Summed up:
as §1

For another experiment, the system named is K562. As to the kind of experiment: Cytotoxicity against human K562 cells by WST-1 method.

For the molecule `C=C1[C@@H]2CC[C@H]3[C@]4(C)C[C@H](O)C[C@](C)(CO)[C@H]4CC[C@]3(C2)[C@H]1O`, the concentration for half-maximal inhibition (IC50) with HepG2 is above 100 µM; with KB, 26.4 µM; in the experiment on LoVo, 20.3 µM; in the experiment on K562, above 100 µM.
Regarding `C=C1[C@@H]2CC[C@H]3[C@]4(C)C[C@H](O)C[C@](C)(CO)[C@H]4CC[C@]3([C@@H]2O)[C@H]1O`, the 50% inhibitory concentration (IC50) in the experiment on HepG2 was above 100 µM; in the experiment on KB, 69.6 µM; in the experiment with LoVo it was 76.3 µM; in the experiment on K562, above 100 µM.
In the case of `Cc1cc2c(c(C)c1CCO[C@@H]1O[C@H](CO)[C@@H](OC(=O)/C=C/c3ccc(O)cc3)[C@H](O)[C@H]1O)C(=O)[C@H](C)C2`, the IC50 is above 100 µM in the experiment on HepG2, 45.3 µM with KB, above 400 µM in the experiment with LoVo and 64.6 µM with K562.
For `Cc1cc2c(c(C)c1CCO)C(=O)[C@H](C)[C@@H]2O[C@@H]1O[C@H](CO)[C@@H](OC(=O)/C=C/c2ccc(O)cc2)[C@H](O)[C@H]1O`, in that order: 9.26 µM, 23.8 µM, above 400 µM and 9.57 µM.
For `CC1(C)C[C@@H](O)C[C@]2(C)[C@@H]1[C@H](O)C[C@@]13C[C@@H](CC[C@H]12)[C@@](O)(CO)C3`, in that order: 82.4 µM, 53.7 µM, 91.7 µM and 81.9 µM.
For `Cc1cc2c(c(C)c1CCO)C(=O)[C@@H](C)[C@@H]2O[C@@H]1O[C@H](CO)[C@@H](OC(=O)/C=C/c2ccc(O)cc2)[C@H](O)[C@H]1O` the same measures were 8.69 µM, 14.2 µM, 11.3 µM and 10.6 µM.
With `CC(=O)O[C@@]12CO[C@@H]1C[C@H](O)[C@@]1(C)C(=O)[C@H](O)C3=C(C)[C@@H](OC(=O)[C@H](O)[C@@H](NC(=O)OC(C)(C)C)c4ccccc4)C[C@@](O)([C@@H](OC(=O)c4ccccc4)[C@H]21)C3(C)C` [DOCETAXEL], the results for the IC50 with KB and in the experiment with LoVo were 0.00114 µM and 0.00197 µM, respectively.
Regarding `COc1cccc2c1C(=O)c1c(O)c3c(c(O)c1C2=O)C[C@@](O)(C(=O)CO)C[C@@H]3O[C@H]1C[C@H](N)[C@H](O)[C@H](C)O1` [DOXORUBICIN], the IC50 in the experiment on HepG2 is 0.06 µM; in the experiment on KB, above 400 µM; with LoVo, above 400 µM; in the experiment with K562 it was 0.09 µM.
